Test results from PubChem BioAssay.
Active and inactive are the calls of the source.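 The calls were made as follows, unless noted: active = inhibition at or above 50% relative to wild type and mutant plate controls; inactive = inhibition below 50%.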

Tests used:
[1] = inhibitors of TNFa-induced NFkB p65 translocation, primary screen, imaging, HUVEC, MLSMR starter and 10KST1 sets (AID 438;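 active = inhibition above 20% together with a positive visual image hit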;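 also: compound added about 3h40 before a 20 min TNFalpha stimulation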;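 as to inhibition: signal is the nuclear over cytoplasmic p65 intensity ratio per well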); settings: HUVEC TNFa-induced p65 nuclear translocation; cell count: measured here: nuclei count (cytotoxicity indicator), at 2.08 µM; inhibition: at 2 µM, stronger effect = higher value, 0% TNFa-plus-vehicle, 100% no-TNFa wells
[2] = endothelial E-selectin expression blockers – imaging, HUVEC, immunofluorescence, MLSMR starter and 10KST1 sets, primary screen (AID 487;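 active = visually confirmed hit in the image check and inhibition above 20%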;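 as to inhibition: signal is fraction of cell area covered by stained E-selectin grains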;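 as to nuclei count: 100% = median nuclei count of all wells on the same plate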); settings: HUVEC TNFalpha-induced E-selectin immunofluorescence imaging, at 2 µM; inhibition: stronger effect = higher value; nuclei count: measured here: cell number, toxicity
[3] = Primary imaging screen for DUSP6 inhibitors that restore phospho-Erk in transfected HeLa cells, chemical complementation (AID 609;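 active = compounds giving at least 50% inhibition in the cell-based MKP-3 phosphatase rescue imaging test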;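 as to inhibition: phospho-Erk level distribution per well compared with pooled transfected vehicle control wells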); settings: HeLa MKP-3 transfected, phospho-Erk imaging KS statistic, at 10 µM, cells stimulated with TPA for 15 min
[4] = biological target: Dual specificity protein phosphatase 6 (Homo sapiens) (UniProt Q16828); assay: as above; settings: HeLa MKP-3 transfected, phospho-Erk imaging KS statistic; at 10 µM; stronger effect = higher value; cells stimulated with TPA for 15 min
Chain of Dual specificity protein phosphatase 6 (Homo sapiens) (Q16828 whole entry, looked up): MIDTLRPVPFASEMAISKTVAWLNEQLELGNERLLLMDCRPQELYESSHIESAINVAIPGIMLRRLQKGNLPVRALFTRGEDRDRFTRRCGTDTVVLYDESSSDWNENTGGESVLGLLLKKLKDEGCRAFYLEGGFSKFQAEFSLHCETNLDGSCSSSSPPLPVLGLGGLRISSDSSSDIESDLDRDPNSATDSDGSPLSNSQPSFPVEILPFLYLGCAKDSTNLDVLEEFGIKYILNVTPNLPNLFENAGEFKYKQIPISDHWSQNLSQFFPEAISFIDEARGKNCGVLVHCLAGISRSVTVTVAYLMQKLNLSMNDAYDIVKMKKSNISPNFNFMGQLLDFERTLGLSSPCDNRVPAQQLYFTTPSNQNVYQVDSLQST

[5] = biological target: Voltage-gated potassium channel subunit beta-2 (Rattus norvegicus) (UniProt P62483); assay: inhibitors of rat Kvbeta2 reductase activity – biochemical, NADPH fluorescence, primary screen (AID 622;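 active = fluorescence slope higher than the sample average by over 3 SD, cut at about -0.22 in these data, passing the limit was not always enough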;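 also: slope of raw intensity against log time taken from 70 to 1610 s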); settings: recombinant KvBeta, 4-cyanobenzaldehyde reduction, at 10 µM, stronger effect = higher value
Chain of Voltage-gated potassium channel subunit beta-2 (Rattus norvegicus) (P62483 whole entry, looked up): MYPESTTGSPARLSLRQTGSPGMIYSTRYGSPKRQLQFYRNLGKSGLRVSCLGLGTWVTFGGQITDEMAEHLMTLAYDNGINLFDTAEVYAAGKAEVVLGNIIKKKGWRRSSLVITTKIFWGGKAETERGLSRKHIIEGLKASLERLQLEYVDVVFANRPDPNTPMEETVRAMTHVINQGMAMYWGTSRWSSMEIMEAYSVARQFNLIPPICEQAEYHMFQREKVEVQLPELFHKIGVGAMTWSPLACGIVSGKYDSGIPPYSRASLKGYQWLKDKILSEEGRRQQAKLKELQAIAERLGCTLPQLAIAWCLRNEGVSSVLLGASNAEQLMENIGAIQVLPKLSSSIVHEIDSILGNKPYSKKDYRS

[6] = biological target: Voltage-gated potassium channel subunit beta-2 (Rattus norvegicus) (UniProt P62483); assay: enhancers of rat Kvbeta2 NADPH turnover – biochemical, NADPH fluorescence, primary screen (AID 623;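 active = NADPH fluorescence slope more negative than the mean of all samples by about 3 SD, 99.7% confidence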;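 also: fluorescence intensity change per second fitted from 20 to 320 s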); settings: Recombinant KvBeta, NADPH fluorescence decrease slope, 10 min; at 10 µM; stronger effect = lower value
[7] = biological target: Alpha-2C adrenergic receptor (Homo sapiens) (UniProt P18825); assay: compounds altering alpha2C-coupled GIRK flux – cell-based, HEK293 alpha2C/GIRK1/2, thallium flux, primary screen (AID 624;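 active = fluorescence slope after compound addition differing from the mean of all screened samples at 99.7% confidence, in either direction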;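 also: slope of fluorescence ratio to pre-addition baseline per second over 15 to 24 s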); settings: thallium flux BTC fluorescence, at 10 µM, actives lie on both sides
Chain of Alpha-2C adrenergic receptor (Homo sapiens) (P18825 whole entry, looked up): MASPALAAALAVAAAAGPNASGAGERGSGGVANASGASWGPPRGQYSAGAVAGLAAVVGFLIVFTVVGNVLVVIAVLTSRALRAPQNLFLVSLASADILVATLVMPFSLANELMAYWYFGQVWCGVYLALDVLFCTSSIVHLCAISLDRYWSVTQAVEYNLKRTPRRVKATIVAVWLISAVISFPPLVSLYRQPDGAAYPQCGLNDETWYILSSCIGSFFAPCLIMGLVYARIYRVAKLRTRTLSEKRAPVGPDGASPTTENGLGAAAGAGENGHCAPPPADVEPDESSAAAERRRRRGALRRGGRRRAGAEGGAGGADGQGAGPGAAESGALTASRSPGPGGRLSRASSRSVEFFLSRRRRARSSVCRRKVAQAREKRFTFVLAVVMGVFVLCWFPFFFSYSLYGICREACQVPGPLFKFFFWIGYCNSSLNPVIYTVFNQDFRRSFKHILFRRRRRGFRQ

[8] = inhibitors of larval lipid processing in zebrafish, primary screen, whole organism, PED6 fluorescence, gall bladder and intestine (AID 686;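 active = a full or partial loss of lipid-probe fluorescence in the fish gall bladder, intestine or both, judged by eye; inactive = no fluorescence loss, or compound toxic to the fish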;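 also: larvae 5 to 7 days old with five fish per well; signal comes from phospholipase A2 cleavage of quenched PED6 carried via bile; overnight exposure to compound and PED6 before scoring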); settings: Zebrafish larvae PED6 lipid processing, fluorescence scoring; screened at 20 µM (by protocol)
Summary of the method: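 system = live zebrafish larvae aged 5-7 days, whole organism | probe or stimulus = ingested quenched lipid PED6 at 100 nM | doses = 20 µM single dose | timing = overnight exposure | detection = fluorescence microscopy with visual scoring of gall bladder and intestine | read-out = visual per-well fluorescence inhibition score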

[9] = loss of swimming-algae plug formation – whole organism, Chlamydomonas reinhardtii, WT vs cilia-less mutant, absorbance, 96-well, primary screen (AID 463189); settings: Chlamydomonas reinhardtii gravitaxis, OD600 absorbance, 2 days; at 10 µM; stronger effect = higher value;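 also: 0% = wild type cc124 cells in DMSO and 100% = ciliumless bld1 mutant cells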
[10] = measured here: cell density z-score
[11] = measured here: nuclear c-Myc green intensity z-score
[12] = measured here: nuclear pErk red intensity z-score, stronger effect = higher value

| SMILES | cell count [1] | inhibition [1] | inhibition [2] | nuclei count [2] [%] | z-score [3, 10] | z-score [3, 11] | z-score [3, 12] | inhibition [4] | fluorescence slope [5] | NADPH fluorescence slope [6] | slope [7] | outcome [8] | inhibition [9] |
| --- | --- | --- | --- | --- | --- | --- | --- | --- | --- | --- | --- | --- | --- |
| CC(C)Cc1nc(N2CCCCC2)c(C#N)c2c1CCC2 | 513 | -0.1% (inactive) | -91.7% (inactive) | 135 | -1.47 | 0.461 | -0.497 | 1.6e-07% (inactive) | -0.506 (inactive) | -3.4e-06 (inactive) | 0.006 (inactive) | inactive; toxic | -3.52% (inactive) |
| COc1cccc(OC)c1-c1nn2c(-c3ccccc3Cl)nnc2s1 | 611 | -4.2% (inactive) | -50.2% (inactive) | 159 | 1.55 | -0.0979 | -0.298 | -6.06% (inactive) | -0.444 (inactive) | -0.000105 (inactive) | 0.00355 (inactive) | inactive | 101% (active) |
| C=CCn1c(SCc2c(F)c(F)c(F)c(F)c2F)nc(O)cc1=O | 615 | -1.1% (inactive) | -11.1% (inactive) | 149 | 1.68 | -0.511 | 0.131 | 7.83% (inactive) | -0.502 (inactive) | -0.00012 (inactive) | 0.00491 (inactive) | inactive | 8.12% (inactive) |
| Cc1ccc(-c2ccccc2NC(=O)C2C3C=CC(C3)C2C(=O)O)o1 (stereo not given) | 553 | -2.2% (inactive) | -4.5% (inactive) | 154 | 0.45 | -0.671 | -0.083 | 14% (inactive) | -0.352 (inactive) | 5.5e-06 (inactive) | 0.00466 (inactive) | inactive | 7.64% (inactive) |
| CCN(CC)c1ccc2cc(C(=O)Nc3ccccn3)c(=O)oc2c1 | 384 | -12% (inactive) | 0.4% (inactive) | 80.2 | -0.204 | 0.482 | 0.701 | -2.07% (inactive) | -0.433 (inactive) | -2.6e-05 (inactive) | 0 (inactive) | inactive | 20.3% (inactive) |
| CC1(C)Cc2c(sc(NC(=O)c3ccc(Br)o3)c2C#N)CO1 | 406 | -17.8% (inactive) | -330% (inactive) | 140 | 0.838 | -0.788 | -0.494 | 7.48% (inactive) | -0.371 (inactive) | -1.6e-05 (inactive) | 0.00697 (inactive) | inactive | 8.5% (inactive) |
| O=C(O)CC(NCc1ccco1)C(=O)OCCc1ccccc1 (stereo not given) | 534 | -1.9% (inactive) | 6.5% (inactive) | 116 | -0.641 | 0.383 | -0.409 | -1.75% (inactive) | -0.398 (inactive) | 5.7e-06 (inactive) | 0.00596 (inactive) | inactive | 32.9% (inactive) |
| Cc1cc(OCCN2CCOCC2)nc2ccccc12 | 358 | -29.5% (inactive) | -231% (inactive) | 135 | 0.234 | -1.97 | -1.2 | -10.5% (inactive) | -0.431 (inactive) | -9.4e-05 (inactive) | 0.00613 (inactive) | inactive | 22.7% (inactive) |
| N#Cc1c(SCC(N)=O)nsc1SCc1ccc(Cl)cc1 | 633 | -17.9% (inactive) | -60.5% (inactive) | 148 | 0.999 | -1.2 | -0.0749 | 17.7% (inactive) | -0.406 (inactive) | -1.2e-05 (inactive) | 0.00612 (inactive) | inactive | 26.4% (inactive) |
| Cc1cc(C)n(CC(=O)N2c3ccccc3Sc3ccccc32)n1 | 563 | -0.4% (inactive) | -139% (inactive) | 139 | 0.655 | 0.867 | -0.852 | 15.9% (inactive) | -0.508 (inactive) | -4.4e-05 (inactive) | 0.00518 (inactive) | inactive | 14.7% (inactive) |
| COC(=O)C1C(=O)CC(C)(O)C(C(=O)OC)C1c1ccccc1F (stereo not given) | 586 | -1.8% (inactive) | -42.2% (inactive) | 178 | -1.74 | -0.438 | 1.61 | 7.83% (inactive) | -0.345 (inactive) | -3.4e-05 (inactive) | 0.00488 (inactive) | inactive | -7% (inactive) |
| O=C(O)C1CC=CCC1C(=O)N1CCN(c2nc(-c3ccccc3)c3ccccc3n2)CC1 (stereo not given) | 373 | -16.9% (inactive) | -48.5% (inactive) | 165 | -1.19 | 1.08 | 0.0489 | -5.26% (inactive) | -0.305 (inactive) | -7.9e-05 (inactive) | 0.00497 (inactive) | inactive | 28.5% (inactive) |
| COc1cc(C2NC(=O)NC(C)=C2C(=O)Nc2cccc(C)c2C)cc(OC)c1OC (stereo not given) | 566 | -3.3% (inactive) | -47.5% (inactive) | 183 | 0.296 | 0.344 | -0.592 | -2.91% (inactive) | -0.35 (inactive) | -1.5e-05 (inactive) | 0.00551 (inactive) | inactive | -6.92% (inactive) |
| O=C(c1cccc(Cl)c1)N1CCN(C(=O)c2ccccc2F)CC1 | 359 | -17.3% (inactive) | -357% (inactive) | 113 | -0.228 | -0.0273 | -2.04 | 1.75% (inactive) | -0.466 (inactive) | -1.8e-06 (inactive) | 0.00888 (inactive) | inactive | -3.06% (inactive) |
| Cc1sccc1C1C(C#N)=C(N)SC(N)=C1C#N | 693 | -19.1% (inactive) | -22.1% (inactive) | 167 | 0.12 | -0.636 | 1.06 | 16% (inactive) | -0.345 (inactive) | -2.2e-05 (inactive) | 0.00967 (inactive) | inactive | -2.96% (inactive) |
| CCOC(=O)c1cc2c(=O)n3cccc(C)c3nc2n(Cc2cccnc2)c1=N | 583 | 3.3% (inactive) | -66.9% (inactive) | 157 | 0.481 | -1.62 | 0.0154 | 4.25% (inactive) | -0.457 (inactive) | -0.000115 (inactive) | 0.00416 (inactive) | inactive | 58.8% (active) |
| CC(C(=O)N1CCOCC1)N1C(=O)c2ccccc2C1=O (stereo not given) | 306 | -3% (inactive) | -45.1% (inactive) | 96 | 1.24 | -0.122 | -1.67 | -8.76% (inactive) | -0.419 (inactive) | 2.4e-06 (inactive) | 0.0049 (inactive) | inactive | 15.3% (inactive) |
| COc1ccccc1N1CCN(C2CCN(C(=O)c3cccs3)CC2)CC1 | 390 | -7.8% (inactive) | -197% (inactive) | 173 | -0.252 | 0.0653 | 1.15 | -5.89% (inactive) | -0.397 (inactive) | -3e-05 (inactive) | 0.00342 (inactive) | inactive | 22.3% (inactive) |
| COc1ccc(-c2nn3c(C4CCCCC4)nnc3s2)cc1OC | 580 | -19.9% (inactive) | -19.9% (inactive) | 159 | -0.887 | 0.0164 | 0.338 | -18.6% (inactive) | -0.442 (inactive) | -0.000143 (inactive) | 0.00441 (inactive) | inactive | 25.1% (inactive) |
| CCOC(=O)c1c(C)cccc1OCC(N)=O | 638 | -2.3% (inactive) | 13.5% (inactive) | 175 | -0.228 | -0.623 | 1.22 | -0.159% (inactive) | -0.487 (inactive) | -0.000164 (inactive) | 0.0049 (inactive) | inactive | -5.84% (inactive) |
| CCOc1ccc(-c2nn3c(-c4ccc(OC)cc4)nnc3s2)cc1 | 620 | -14.6% (inactive) | -58.9% (inactive) | 162 | 0.559 | -1.74 | 0.0677 | 2.92% (inactive) | -0.443 (inactive) | -7.7e-05 (inactive) | 0.00846 (inactive) | inactive | 5.79% (inactive) |
| COc1ccc(NC(=O)Nc2cccc(C(=O)N3CCOCC3)c2)cc1OC | 543 | 0% (inactive) | -176% (inactive) | 131 | 0.702 | -0.546 | -0.00586 | 12.3% (inactive) | -0.527 (inactive) | -7.4e-05 (inactive) | 0.00529 (inactive) | inactive | 12.3% (inactive) |
| c1ccc2c(c1)NC(c1ccncc1)n1c-2nc2ccccc21 (stereo not given) | 301 | 5% (inactive) | -118% (inactive) | 108 | -1.27 | 1.48 | 0.784 | -2.91% (inactive) | -0.384 (inactive) | -5.4e-05 (inactive) | 0.00501 (inactive) | inactive | -2.42% (inactive) |
| COc1ccccc1N1CCN(CCOc2c(OC)cccc2OC)CC1 | 492 | -10.5% (inactive) | -105% (inactive) | 116 | -1.56 | 1.65 | 0.711 | -3.98% (inactive) | -0.469 (inactive) | -0.000262 (inactive) | 0.00445 (inactive) | inactive | -3.94% (inactive) |
| N#CC12CCCCC1CC1CCCCC1(C#N)N2Cc1cccnc1 (stereo not given) | 364 | -10.3% (inactive) | 3.8% (inactive) | 97.2 | 1.59 | -0.921 | -1.61 | 17% (inactive) | -0.557 (inactive) | -6.5e-05 (inactive) | 0.00335 (inactive) | inactive | 44.6% (inactive) |
